# Measured values collected from several papers.
# Compare with care: the assays were run in different laboratories.
Structure (SMILES),tested on,assay,system,setting,measurement,value
CS(=O)(=O)c1ccc([C@@H](O)[C@@H](CF)NC(=O)C(Cl)Cl)cc1,Salmonella enterica,microbial growth,ENTERITIDIS,"20 h, pH 7.2",MIC,8 µg/mL
COC(=O)c1cccc(-c2cccc(Nc3nccc(NC(C)C)n3)c2)c1,BJ,"cell growth or viability, ATP luminescence",,72 h,EC50,13.2 µM
CN(C)[C@@H]1C(O)=C(C(N)=O)C(=O)[C@@]2(O)C(O)=C3C(=O)c4c(O)cccc4[C@@](C)(O)[C@H]3C[C@@H]12,Salmonella enterica,microbial growth,,"20 h, pH 5.5",MIC,1 µg/mL
c1ccc(-c2cccc(Nc3nccc(NC4CCCCC4)n3)c2)cc1,BJ,"cell growth or viability, ATP luminescence",,72 h,EC50,> 5 µM
CC[C@H]1OC(=O)[C@H](C)[C@@H](O[C@H]2C[C@@](C)(OC)[C@@H](O)[C@H](C)O2)[C@H](C)[C@@H](O[C@@H]2O[C@H](C)C[C@H](N(C)C)[C@H]2O)[C@](C)(OC)C[C@@H](C)C(=O)[C@H](C)[C@@H](O)[C@]1(C)O,Helicobacter pylori,"microbial growth, broth dilution",,0.24 µg/mL,inhibition,81.3%
Cc1ccc(-c2nc3ccccc3s2)cc1NC(=O)c1cc([N+](=O)[O-])c(NC2CCN(C)CC2)cc1Cl,BJ,"cell growth or viability, ATP luminescence",,,EC50,> 9.2 µM
O=c1cc(-c2ccc(O)cc2)oc2cc(O)cc(O)c12,Helicobacter pylori,"microbial growth, broth dilution",,31.25 µg/mL,inhibition,100%
CO/N=C(\C(=O)N[C@@H]1C(=O)N2C(C(=O)O)=C(CSc3nc(=O)c(=O)[nH]n3C)CS[C@H]12)c1csc(N)n1,Salmonella enterica,microbial growth,"F98, TYPHIMURIUM","20 h, pH 7",MIC,0.125 µg/mL
CNc1ccnc(Nc2cccc(-c3cccnc3)c2)n1,BJ,"cell growth or viability, ATP luminescence",,72 h,EC50,> 20 µM
O=C(O)c1ccc(O)cc1,Helicobacter pylori,"microbial growth, broth dilution",,62.5 µg/mL,inhibition,100%
CC1(C)S[C@@H]2[C@H](NC(=O)[C@H](N)c3ccccc3)C(=O)N2[C@H]1C(=O)O,Salmonella enterica,microbial growth,"F98, TYPHIMURIUM","20 h, pH 7.2",MIC,2 µg/mL
c1cncc(-c2cccc(Nc3nccc(NC4CCOCC4)n3)c2)c1,BJ,"cell growth or viability, ATP luminescence",,72 h,EC50,> 24 µM
O=c1cc(-c2ccc(O)c(O)c2)oc2cc(O)cc(O)c12,Helicobacter pylori,"microbial growth, broth dilution",,3.9 µg/mL,inhibition,100%
C[C@H](Nc1ccnc(Nc2cccc(-c3cccnc3)c2)n1)C(=O)O,BJ,"cell growth or viability, ATP luminescence",,72 h,EC50,> 9 µM
Cc1cc(NS(=O)(=O)c2ccc(N)cc2)no1,Salmonella enterica,microbial growth,ENTERITIDIS,"20 h, pH 5.5",MIC,128 µg/mL
